Activity calls are given as the source filed them. The rule behind the calls is not given here.
Assays:
[1] = tested on: MIA PaCa-2; assay: Antiproliferative activity against human MIA PaCa-2 cells assessed as sensitizing activity by measuring combination index at ED50 measured after 3 days in presence of ABT- 199 by Prestoblue assay; type: functional; settings: time 3 day
Summary of the method: (§1)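 MiaPaCa2 cells were treated for 3 days with the CDK9 degrader and a Bcl2-family inhibitor (ABT-263, ABT-199 or WEHI-539), singly and combined. Viability was read by PrestoBlue. Combination index values were calculated with CalcuSyn at effective doses ED50, ED75 and ED90.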

[2] = tested on: MIA PaCa-2; assay: Antiproliferative activity against human MIA PaCa-2 cells assessed as sensitizing activity by measuring combination index at ED90 measured after 3 days in presence of ABT- 263 by Prestoblue assay; type: functional; settings: time 3 day; summary of the method: as §1
[3] = tested on: MIA PaCa-2; assay: Antiproliferative activity against human MIA PaCa-2 cells assessed as sensitizing activity by measuring combination index at ED75 measured after 3 days in presence of ABT- 263 by Prestoblue assay; type: functional; settings: time 3 day; summary of the method: as §1
[4] = tested on: MIA PaCa-2; assay: Antiproliferative activity against human MIA PaCa-2 cells assessed as sensitizing activity by measuring combination index at ED50 measured after 3 days in presence of ABT- 263 by Prestoblue assay; type: functional; settings: time 3 day; summary of the method: as §1
[5] = target: T1, Protein cereblon/Cyclin-dependent kinase 9 (Homo sapiens, UniProt P50750+Q96SW2); assay: Protac activity at CDK9/CRBN in human HEK293 cells assessed as degradation of CDK9 incubated for 24 hrs by Western blot analysis; type: cell-based
Summary of the method: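 HEK293 cells were treated with increasing concentrations (0.01–10 μM) for 24 hr. Lysates were analysed by western blot for CDK9 degradation.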

[6] = target: T1, Protein cereblon/Cyclin-dependent kinase 9; assay: Protac activity at CDK9/CRBN in human HEK293 cells assessed as degradation of CDK9 at 1 uM incubated for 24 hrs by Western blot analysis relative to control; type: cell-based
Target sequence in this assay (P50750 whole entry, looked up): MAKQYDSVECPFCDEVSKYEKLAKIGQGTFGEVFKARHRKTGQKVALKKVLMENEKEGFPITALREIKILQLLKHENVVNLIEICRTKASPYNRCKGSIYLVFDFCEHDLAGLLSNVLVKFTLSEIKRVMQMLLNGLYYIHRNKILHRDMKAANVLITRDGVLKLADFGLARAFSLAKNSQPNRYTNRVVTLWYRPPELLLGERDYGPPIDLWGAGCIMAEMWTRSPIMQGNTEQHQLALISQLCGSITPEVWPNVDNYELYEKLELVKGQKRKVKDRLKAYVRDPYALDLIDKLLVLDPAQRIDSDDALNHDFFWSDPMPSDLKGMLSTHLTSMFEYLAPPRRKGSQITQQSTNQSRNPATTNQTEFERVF
Target sequence in this assay (Q96SW2 whole entry, looked up): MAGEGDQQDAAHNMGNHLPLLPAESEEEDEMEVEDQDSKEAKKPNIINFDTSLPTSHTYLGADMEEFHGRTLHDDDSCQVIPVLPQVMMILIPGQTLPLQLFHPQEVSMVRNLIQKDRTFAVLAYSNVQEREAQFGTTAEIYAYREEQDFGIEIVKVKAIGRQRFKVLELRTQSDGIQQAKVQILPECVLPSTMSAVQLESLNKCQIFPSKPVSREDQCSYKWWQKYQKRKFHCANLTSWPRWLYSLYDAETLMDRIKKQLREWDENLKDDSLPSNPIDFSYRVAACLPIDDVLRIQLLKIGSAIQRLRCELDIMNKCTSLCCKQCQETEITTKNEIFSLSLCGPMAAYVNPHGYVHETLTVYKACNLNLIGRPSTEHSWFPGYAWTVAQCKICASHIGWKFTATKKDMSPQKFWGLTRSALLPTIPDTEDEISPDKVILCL

[7] = target: CDK9/Cyclin K (Homo sapiens) (UniProt P50750+O75909); assay: Protac activity at Cyclin K/CRBN in human HEK293 cells assessed as degradation of cyclin K at 0.01 to 10 uM incubated for 24 hrs by Western blot analysis; type: cell-based; settings: dose 0.01-10 µM
[8] = target: T2, Protein cereblon/Cyclin-dependent kinase 12 (Homo sapiens) (UniProt Q9NYV4+Q96SW2); assay: Protac activity at CDK12/CRBN in human HEK293 cells assessed as degradation of CDK12 at 0.01 to 10 uM incubated for 24 hrs by Western blot analysis; type: cell-based; settings: dose 0.01-10 µM
T2 sequence (Q96SW2 whole entry, looked up): as above
T2 sequence (Q9NYV4 whole entry, looked up): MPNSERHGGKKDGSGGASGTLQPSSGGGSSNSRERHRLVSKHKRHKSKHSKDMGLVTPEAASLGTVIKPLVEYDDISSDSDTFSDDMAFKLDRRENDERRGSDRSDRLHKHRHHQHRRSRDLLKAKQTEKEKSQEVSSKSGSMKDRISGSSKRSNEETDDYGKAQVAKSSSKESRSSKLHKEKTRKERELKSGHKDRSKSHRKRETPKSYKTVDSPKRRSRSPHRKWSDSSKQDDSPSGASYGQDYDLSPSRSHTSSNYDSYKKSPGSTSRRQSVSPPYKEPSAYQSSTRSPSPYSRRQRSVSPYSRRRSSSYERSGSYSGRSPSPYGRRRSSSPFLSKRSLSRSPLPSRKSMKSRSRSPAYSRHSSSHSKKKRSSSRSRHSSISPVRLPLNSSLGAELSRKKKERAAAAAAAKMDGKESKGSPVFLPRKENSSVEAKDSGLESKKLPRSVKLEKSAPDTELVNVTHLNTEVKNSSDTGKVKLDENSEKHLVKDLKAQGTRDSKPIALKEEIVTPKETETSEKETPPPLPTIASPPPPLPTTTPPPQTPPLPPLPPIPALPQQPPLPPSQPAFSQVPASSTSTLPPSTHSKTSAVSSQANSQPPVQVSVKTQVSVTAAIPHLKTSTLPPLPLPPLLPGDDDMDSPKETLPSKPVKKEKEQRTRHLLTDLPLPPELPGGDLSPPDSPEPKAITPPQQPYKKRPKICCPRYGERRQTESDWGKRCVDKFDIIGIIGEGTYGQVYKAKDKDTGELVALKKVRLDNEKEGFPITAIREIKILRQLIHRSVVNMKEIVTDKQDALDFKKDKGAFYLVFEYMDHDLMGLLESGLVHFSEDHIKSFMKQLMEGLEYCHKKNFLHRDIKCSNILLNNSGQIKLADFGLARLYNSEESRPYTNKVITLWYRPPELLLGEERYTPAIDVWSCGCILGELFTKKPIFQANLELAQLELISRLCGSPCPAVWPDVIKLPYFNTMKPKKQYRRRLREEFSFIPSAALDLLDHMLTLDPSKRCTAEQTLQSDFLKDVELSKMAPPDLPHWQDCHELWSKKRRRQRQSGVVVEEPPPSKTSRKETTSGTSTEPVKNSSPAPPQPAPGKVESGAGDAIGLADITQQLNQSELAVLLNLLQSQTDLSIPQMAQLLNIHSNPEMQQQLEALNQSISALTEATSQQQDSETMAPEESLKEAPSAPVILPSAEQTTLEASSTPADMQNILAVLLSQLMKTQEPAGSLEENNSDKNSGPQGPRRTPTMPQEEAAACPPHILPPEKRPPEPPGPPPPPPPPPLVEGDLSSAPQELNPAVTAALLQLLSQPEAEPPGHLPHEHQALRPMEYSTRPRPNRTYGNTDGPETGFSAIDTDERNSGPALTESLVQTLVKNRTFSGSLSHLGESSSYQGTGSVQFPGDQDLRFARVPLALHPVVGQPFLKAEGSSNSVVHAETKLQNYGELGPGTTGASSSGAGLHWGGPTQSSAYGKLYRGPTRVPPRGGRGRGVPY

[9] = target: T3, Protein cereblon/Cyclin-dependent kinase 8 (Homo sapiens) (UniProt P49336+Q96SW2); assay: Protac activity at CDK8/CRBN in human HEK293 cells assessed as degradation of CDK8 at 0.01 to 10 uM incubated for 24 hrs by Western blot analysis; type: cell-based; settings: dose 0.01-10 µM
[10] = target: T4, Protein cereblon/Cyclin-dependent kinase 7 (Homo sapiens) (UniProt P50613+Q96SW2); assay: Protac activity at CDK7/CRBN in human HEK293 cells assessed as degradation of CDK7 at 0.01 to 10 uM incubated for 24 hrs by Western blot analysis; type: cell-based; settings: dose 0.01-10 µM
[11] = target: T5, Protein cereblon/Cyclin-dependent kinase 6 (Homo sapiens) (UniProt Q00534+Q96SW2); assay: Protac activity at CDK6/CRBN in human HEK293 cells assessed as degradation of CDK6 at 0.01 to 10 uM incubated for 24 hrs by Western blot analysis; type: cell-based; settings: dose 0.01-10 µM
[12] = target: T6, Protein cereblon/Cyclin-dependent kinase 5 (Homo sapiens) (UniProt Q00535+Q96SW2); assay: Protac activity at CDK5/CRBN in human HEK293 cells assessed as degradation of CDK5 at 0.01 to 10 uM incubated for 24 hrs by Western blot analysis; type: cell-based; settings: dose 0.01-10 µM
[13] = target: T7, Protein cereblon/Cyclin-dependent kinase 4 (Homo sapiens) (UniProt P11802+Q96SW2); assay: Protac activity at CDK4/CRBN in human HEK293 cells assessed as degradation of CDK4 at 0.01 to 10 uM incubated for 24 hrs by Western blot analysis; type: cell-based; settings: dose 0.01-10 µM
T7 sequence (P11802 2-303 limits assumed): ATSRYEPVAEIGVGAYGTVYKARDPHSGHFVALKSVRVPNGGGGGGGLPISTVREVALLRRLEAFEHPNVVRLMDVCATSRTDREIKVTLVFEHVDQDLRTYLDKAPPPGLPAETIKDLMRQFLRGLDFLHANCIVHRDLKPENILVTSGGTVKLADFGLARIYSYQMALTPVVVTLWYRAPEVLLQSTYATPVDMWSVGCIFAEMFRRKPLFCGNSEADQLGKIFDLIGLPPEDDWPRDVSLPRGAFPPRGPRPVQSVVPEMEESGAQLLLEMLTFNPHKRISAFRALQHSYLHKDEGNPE
T7 sequence (Q96SW2 whole entry partner): as the sequence (Q96SW2 whole entry, looked up) above

[14] = target: T8, Protein cereblon/Cyclin-dependent kinase 2 (Homo sapiens) (UniProt P24941+Q96SW2); assay: Protac activity at CDK2/CRBN in human HEK293 cells assessed as degradation of CDK2 at 0.01 to 10 uM incubated for 24 hrs by Western blot analysis; type: cell-based; settings: dose 0.01-10 µM
[15] = target: T9, Protein cereblon/Cyclin-dependent kinase 1 (Homo sapiens) (UniProt P06493+Q96SW2); assay: Protac activity at CDK1/CRBN in human HEK293 cells assessed as degradation of CDK1 at 0.01 to 10 uM incubated for 24 hrs by Western blot analysis; type: cell-based; settings: dose 0.01-10 µM
T9 sequence (P06493 whole entry, looked up): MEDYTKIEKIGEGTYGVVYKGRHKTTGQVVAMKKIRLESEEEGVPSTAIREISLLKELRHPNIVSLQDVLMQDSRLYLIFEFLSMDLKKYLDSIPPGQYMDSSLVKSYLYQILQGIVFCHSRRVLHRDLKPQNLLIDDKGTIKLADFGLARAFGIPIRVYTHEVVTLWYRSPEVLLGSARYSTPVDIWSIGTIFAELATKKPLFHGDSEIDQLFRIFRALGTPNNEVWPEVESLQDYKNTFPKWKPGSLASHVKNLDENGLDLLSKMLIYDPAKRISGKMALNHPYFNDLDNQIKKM
T9 sequence (Q96SW2 whole entry, looked up): as the sequence (Q96SW2 whole entry, looked up) above

[16] = target: T1, Protein cereblon/Cyclin-dependent kinase 9; assay: Protac activity at CDK9/CRBN in human HEK293 cells assessed as degradation of CDK9 at 1 uM measured up to 24 hrs by Western blot analysis; type: cell-based; settings: time hrs <=24
Summary of the method: (§2)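 Time course in HEK293 cells at 1 μM degrader; lysates collected at indicated time points up to 24 h and probed by western blot for the various CDKs.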
Target sequence in this assay (P50750 whole entry, looked up): as the sequence (P50750 whole entry, looked up) above
Target sequence in this assay (Q96SW2 whole entry, looked up): as the sequence (Q96SW2 whole entry, looked up) above

[17] = target: T2, Protein cereblon/Cyclin-dependent kinase 12 (Homo sapiens); assay: Protac activity at CDK12/CRBN in human HEK293 cells assessed as degradation of CDK12 at 1 uM measured upto 24 hrs by Western blot analysis; type: cell-based; settings: time hrs <=24; summary of the method: as §2
[18] = target: T3, Protein cereblon/Cyclin-dependent kinase 8 (Homo sapiens); assay: Protac activity at CDK8/CRBN in human HEK293 cells assessed as degradation of CDK8 at 1 uM measured upto 24 hrs by Western blot analysis; type: cell-based; settings: time hrs <=24; summary of the method: as §2
[19] = target: T4, Protein cereblon/Cyclin-dependent kinase 7 (Homo sapiens); assay: Protac activity at CDK7/CRBN in human HEK293 cells assessed as degradation of CDK7 at 1 uM measured upto 24 hrs by Western blot analysis; type: cell-based; settings: time hrs <=24; summary of the method: as §2
[20] = target: T5, Protein cereblon/Cyclin-dependent kinase 6 (Homo sapiens); assay: Protac activity at CDK6/CRBN in human HEK293 cells assessed as degradation of CDK6 at 1 uM measured upto 24 hrs by Western blot analysis; type: cell-based; settings: time hrs <=24; summary of the method: as §2
[21] = target: T6, Protein cereblon/Cyclin-dependent kinase 5 (Homo sapiens); assay: Protac activity at CDK5/CRBN in human HEK293 cells assessed as degradation of CDK5 at 1 uM measured upto 24 hrs by Western blot analysis; type: cell-based; settings: time hrs <=24; summary of the method: as §2
[22] = target: T7, Protein cereblon/Cyclin-dependent kinase 4 (Homo sapiens); assay: Protac activity at CDK4/CRBN in human HEK293 cells assessed as degradation of CDK4 at 1 uM measured upto 24 hrs by Western blot analysis; type: cell-based; settings: time hrs <=24; summary of the method: as §2
[23] = target: T8, Protein cereblon/Cyclin-dependent kinase 2 (Homo sapiens); assay: Protac activity at CDK2/CRBN in human HEK293 cells assessed as degradation of CDK2 at 1 uM measured upto 24 hrs by Western blot analysis; type: cell-based; settings: time hrs <=24; summary of the method: as §2
[24] = target: T9, Protein cereblon/Cyclin-dependent kinase 1 (Homo sapiens); assay: Protac activity at CDK1/CRBN in human HEK293 cells assessed as degradation of CDK1 at 1 uM measured upto 24 hrs by Western blot analysis; type: cell-based; settings: time hrs <=24; summary of the method: as §2
[25] = target: T10, Cyclin-dependent kinase 5 (Homo sapiens, UniProt Q00535); assay: Inhibition of CDK5 (unknown origin)
[26] = target: T11, Cyclin-dependent kinase 9 (Homo sapiens, UniProt P50750); assay: Inhibition of CDK9 (unknown origin)
T11 sequence (P50750 whole entry): as the sequence (P50750 whole entry, looked up) above

[27] = target: T1, Protein cereblon/Cyclin-dependent kinase 9; assay: Protac activity at CDK9/CRBN in human HEK293 cells assessed as degradation of CDK9 at 1 uM incubated for 24 hrs in presence of pomalidomide by Western blot analysis; type: cell-based
Summary of the method: (§3)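 Competition in HEK293 cells: 10 μM pomalidomide (CRBN ligand) alone or combined with 1 μM degrader for 24 h; lysates analysed by western blot.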
Target sequence in this assay (P50750 whole entry, looked up): as above
Target sequence in this assay (Q96SW2 whole entry, looked up): as the sequence (Q96SW2 whole entry, looked up) above

[28] = target: T4, Protein cereblon/Cyclin-dependent kinase 7 (Homo sapiens); assay: Protac activity at CDK7/CRBN in human HEK293 cells assessed as degradation of CDK7 at 10 uM incubated for 24 hrs in presence of pomalidomide by Western blot analysis; type: cell-based; summary of the method: as §3
[29] = target: Cyclin-dependent kinase 7 (Homo sapiens) (UniProt P50613); assay: Inhibition of CDK7 in human HEK293 cells assessed as reduction in CDK7 level at 10 uM incubated for 24 hrs in presence of flavopiridol by Western blot analysis; type: cell-based
[30] = target: T1, Protein cereblon/Cyclin-dependent kinase 9; assay: Protac activity at CDK9/CRBN in human HEK293 cells assessed as degradation of CDK9 at 1 uM incubated for 24 hrs in presence of MG132 by Western blot analysis; type: cell-based
Summary of the method: (§4)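 HEK293 cells co-treated for 24 h with degrader and increasing concentrations of proteasome inhibitor MG132; lysates examined by western blot.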
Target sequence in this assay (P50750 whole entry, looked up): as the sequence (P50750 whole entry, looked up) above
Target sequence in this assay (Q96SW2 whole entry, looked up): as the sequence (Q96SW2 whole entry, looked up) above

[31] = target: T9, Protein cereblon/Cyclin-dependent kinase 1 (Homo sapiens); assay: Protac activity at CDK1/CRBN in human HEK293 cells assessed as degradation of CDK1 at 1 uM incubated for 24 hrs in presence of MG132 by Western blot analysis; type: cell-based; summary of the method: as §4
[32] = target: T2, Protein cereblon/Cyclin-dependent kinase 12 (Homo sapiens); assay: Protac activity at CDK12/CRBN in human HEK293 cells assessed as degradation of CDK12 at 1 uM incubated for 24 hrs in presence of MG132 by Western blot analysis; type: cell-based; summary of the method: as §4
[33] = tested on: MIA PaCa-2; assay: Antiproliferative activity against human MIA PaCa-2 cells assessed as sensitizing activity by measuring combination index at ED75 measured after 3 days in presence of ABT- 199 by Prestoblue assay; type: functional; settings: time 3 day; summary of the method: as §1
[34] = tested on: MIA PaCa-2; assay: Antiproliferative activity against human MIA PaCa-2 cells assessed as sensitizing activity by measuring combination index at ED90 measured after 3 days in presence of ABT- 199 by Prestoblue assay; type: functional; settings: time 3 day; summary of the method: as §1
[35] = tested on: MIA PaCa-2; assay: Antiproliferative activity against human MIA PaCa-2 cells assessed as sensitizing activity by measuring combination index at ED50 measured after 3 days in presence of WEHI-539 by Prestoblue assay; type: functional; settings: time 3 day; summary of the method: as §1
[36] = tested on: MIA PaCa-2; assay: Antiproliferative activity against human MIA PaCa-2 cells assessed as sensitizing activity by measuring combination index at ED75 measured after 3 days in presence of WEHI-539 by Prestoblue assay; type: functional; settings: time 3 day; summary of the method: as §1
[37] = tested on: MIA PaCa-2; assay: Antiproliferative activity against human MIA PaCa-2 cells assessed as sensitizing activity by measuring combination index at ED90 measured after 3 days in presence of WEHI-539 by Prestoblue assay; type: functional; settings: time 3 day; summary of the method: as §1
[38] = target: T1, Protein cereblon/Cyclin-dependent kinase 9; assay: Protac activity at CDK9/CRBN in human HEK293 cells assessed as degradation of CDK9 by Western blot analysis; type: cell-based; settings: TDE = time-dependent effect
Target sequence in this assay (P50750 whole entry, looked up): as the sequence (P50750 whole entry, looked up) above
Target sequence in this assay (Q96SW2 whole entry, looked up): as the sequence (Q96SW2 whole entry, looked up) above

[39] = target: T1, Protein cereblon/Cyclin-dependent kinase 9; assay: Protac activity at CDK9/CRBN in human MIA PaCa-2 cells assessed as degradation of CDK9; type: cell-based
Target sequence in this assay (P50750 whole entry, looked up): as the sequence (P50750 whole entry, looked up) above
Target sequence in this assay (Q96SW2 whole entry, looked up): as the sequence (Q96SW2 whole entry, looked up) above

[40] = target: T1, Protein cereblon/Cyclin-dependent kinase 9; assay: Protac activity at CDK9/CRBN in human SUIT-2 cells assessed as degradation of CDK9; type: cell-based
[41] = target: T10, Cyclin-dependent kinase 5; assay: Binding affinity to CDK5 (unknown origin)
[42] = target: T11, Cyclin-dependent kinase 9; assay: Binding affinity to CDK9 (unknown origin)
[43] = target: T12, Cyclin-dependent kinase 2 (Homo sapiens, UniProt P24941)
[44] = target: T12, Cyclin-dependent kinase 2; remark: listed apart in the source
[45] = target: T11, Cyclin-dependent kinase 9; assay: Inhibition of CDK9 in human HEK293 cells assessed as reduction in CDK9 level at 1 uM incubated for 8 hrs in presence of flavopiridol by Western blot analysis

O=C(CCCOc1ccc(CC(=O)Nc2cc(C3CCC3)[nH]n2)cc1)NCCCCNc1cccc2c1C(=O)N(C1CCC(=O)NC1=O)C2=O (stereo unspecified)
CI [1]: 0.02
CI [2]: 0.1
CI [3]: 0.12
CI [4]: 0.16
Activity [5]: Dose-Dependent Effect
DC50 [5]: 0.158 µM
Activity [6]: 100%
Activity [7]: inactive
Activity [8]: inactive
Activity [9]: inactive
Activity [10]: inactive
Activity [11]: inactive
Activity [12]: inactive
Activity [13]: inactive
Activity [14]: inactive
Activity [15]: inactive
Activity [16]: Active
Activity [17]: inactive
Activity [18]: inactive
Activity [19]: inactive
Activity [20]: inactive
Activity [21]: inactive
Activity [22]: inactive
Activity [23]: inactive
Activity [24]: inactive
IC50 [25]: 0.007 µM
IC50 [26]: 0.53 µM
Activity [27]: inactive
Activity [28]: inactive
Activity [29]: inactive
Activity [30]: inactive
Activity [31]: inactive
Activity [32]: inactive
CI [33]: 0.001
CI [34]: 0.001
CI [35]: 1
CI [36]: 0.6
CI [37]: 0.35
Activity [38]: Tde
Activity [39]: Active
Activity [40]: Active
Kd [41]: 0.815 µM
Kd [42]: 1.05 µM
IC50 [43]: 0.155 µM
Kd [44]: 0.385 µM
Activity [45]: inactive

Reference: ChEMBL document CHEMBL4819106, “Aminopyrazole based CDK9 PROTAC sensitizes pancreatic cancer cells to venetoclax” (Bioorg Med Chem Lett, 2021)
